Sampled rows, rich in hits. Any-hit rate of the full collection: about 5.5%.
STAT3 inh = reduces IL-6 driven STAT3 reporter signal; U3A cells, IL-6 STAT3-luciferase reporter, luminescence; host cell line lacks STAT1; inhibition, % at 5.5 µM; 190,000 compounds, 0.89% hits;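 active = inhibition above the mean inhibition across all screened compounds plus 3 SD, cut at about 44% in these data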
STAT3 activator = STAT3 signaling activation; 190,000 compounds, 0.91% hits; U3A cells, IL-6 STAT3-luciferase reporter, luminescence; 100% = signal with IL-6 EC80 alone; activation (% of control), % at 5.6 µM;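 active = activation above the screen-wide mean of compound activation plus 3 SD, cut at about 130% in these data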
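Material: STAT1-lacking human U3A cells, STAT3 luciferase reporter | Benchmarks: IL-6-only wells as 100% reference | Probe or stimulus: IL-6 (33 ng/mL) | Timing: Compound 1 h, then IL-6 6 h at 37 °C | Detection: Luminescence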
HSV replic up = HSV replication enhancement; maximum fold increase; 220,000 compounds, 0.005% hits; HSV replication augmentation in cells, fold increase; in the data active = maximum fold increase above about 1.5; inconclusive = no clear call, values can overlap the other calls; tested in PC3 cells
Cl transport mod = modulates chloride dependent transport by human KCC2 | Q9H2X9 | KCC2 cells, thallium flux FluoZin-2 fluorescence | B-score of Tl+ flux slope (higher = more flux/activation; lower = inhibition) at 10 µM | 190,000 compounds, 2.2% hits | AID 1456;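 active = thallium flux slope and its plate-corrected score both differing from the plate sample mean at a set confidence after two filtering rounds, in either direction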;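 also: slope of fluorescence scaled to starting intensity during 10 to 20 s after thallium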
STAT1 blocker = STAT1 signaling inhibition | NIH 3T3 STAT1-luciferase reporter, IFN-gamma, luminescence | inhibition, % at 5.5 µM | 200,000 compounds, 0.35% hits;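 active = inhibition above a set limit, the mean inhibition across all tested compounds plus 3 SD, cut at about 34% in these data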
STAT1 act = increases IFN-gamma driven STAT1 reporter signal; NIH 3T3 STAT1-luciferase reporter, luminescence; 100% = IFN-gamma alone, no compound; activation (% of control), % at 5.5 µM; 200,000 compounds, 2.6% hits;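 active = activation above the screen-wide mean activation plus 3 SD, cut at about 130% in these data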
STAT1 act conf = confirmation of STAT1 signaling activators; shares compounds with STAT1 act; NIH 3T3 STAT1-luciferase reporter, IFN-gamma potentiation, luminescence; 100% = IFN-gamma EC80 alone, no compound; activation (% of control), % at 5.7 µM; 1,200 compounds, 97% hits;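 active = activation above a set limit carried over from the earlier primary STAT1 screen, cut at about 140% in these data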
NFkB act = counter-screen for STAT1 activators: NF-kappaB activation. activation (% of control), % at 5.7 µM. HEK293T NF-kB luciferase reporter, TNF-alpha stimulated, luminescence; 100% = TNF-alpha with vehicle only. 1,200 compounds, 43% hits. AID 1306. shares compounds with STAT1 act;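 active = activation above the mean of solvent-only control wells plus 3 SD, set per campaign, cut at about 130% in these data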;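 also: TNF-alpha given at a submaximal dose yielding about 80% of full reporter signal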
STAT3 act STAT1c = counter-screen for STAT1 activators: human STAT3 activation. 1,200 compounds, 46% hits. shares compounds with STAT1 act. activation (% of control), % at 5.7 µM. U3A cells STAT3-luciferase reporter, IL-6, luminescence; cells lack STAT1; 100 = IL-6 alone, no compound effect;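 active = activation above the solvent-only control well mean plus 3 SD, set per plate batch, cut at about 110% in these data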;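 also: higher means more STAT3 reporter activation so hits are non-selective activators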
Of the large screens only hits and unclear results are named; the others gave an inactive call (follow-up assays come after a bar, where shown).

O=C(NCc1ccccn1)c1cc(-c2ccc(-c3ccccc3)cc2)nc2ccccc12	STAT1 act 156.4 | STAT1 act conf 198.5 | NFkB act inactive | STAT3 act STAT1c 147.8
COC(=O)c1nn(-c2ccc(C)cc2)c2nnc(Cc3ccccc3)c(=O)n12	none
Oc1ccc(-c2n[nH]c(=S)n2Cc2ccccc2)cc1	none
O=C(/C=C/c1ccco1)Nc1ccccn1	STAT1 act 152 | STAT1 act conf 177 | NFkB act inactive | STAT3 act STAT1c inactive
Cn1c(/C=C/c2ccc([N+](=O)[O-])o2)nc2ccccc2c1=O	STAT1 act 212 | STAT1 act conf inactive | NFkB act 134 | STAT3 act STAT1c inactive
O=C(O)c1cn(C2CCCCC2)c2ccccc2c1=O	none (no result: STAT3 inh, STAT3 activator, STAT1 blocker, STAT1 act)
CCCCC(=O)NS(=O)(=O)c1ccc(N=NN(CC)CC)cc1	none
Nc1ccc(-c2nc3ccc([N+](=O)[O-])cc3[nH]2)cc1	STAT1 act 182 | STAT1 act conf 233 | NFkB act 147 | STAT3 act STAT1c 120
C1=Cc2ccccc2Nc2ccccc21	none (no result: STAT3 inh, STAT3 activator, STAT1 blocker, STAT1 act)
Cc1cc(=O)oc2cc(OCC(=O)c3ccc4c(c3)NC(=O)CO4)ccc12	none
COc1ccc(CC(=O)Nc2nn(C)c3nc4c(C)cccc4cc23)cc1	none (no result: STAT3 inh, STAT3 activator, STAT1 blocker, STAT1 act)
O/N=C/c1ccc(OCc2ccccc2)c(Br)c1	STAT1 act 162 | STAT1 act conf 188 | NFkB act inactive | STAT3 act STAT1c 123
Cc1cc(C(=O)CN2C(=O)NC3(CCCCC3C)C2=O)c(C)n1Cc1cccs1 (stereo unspecified)	STAT1 act 154.7 | STAT1 act conf 175.2 | NFkB act inactive | STAT3 act STAT1c 124.6
CC(=O)Cc1nsc(Nc2ccc(C)cc2)n1	STAT1 act 156.5 | STAT1 act conf 189.5 | NFkB act 136.8 | STAT3 act STAT1c 122.4
CCOC(=O)/C=C/COc1ccccc1[N+](=O)[O-]	STAT1 act 154 | STAT1 act conf 146 | NFkB act inactive | STAT3 act STAT1c inactive
C/C(=N\NC(=O)c1cccs1)C(C)(C)C	STAT1 act 158 | STAT1 act conf inactive | NFkB act inactive | STAT3 act STAT1c 113
Cc1ccc(/C=C/c2nnc(-c3ccccc3)o2)cc1	none
CCC(=O)Nc1cccc(-c2nc3ccccc3o2)c1	none
Cc1ncsc1C(=O)Nc1nc2c(s1)CCCC2	STAT1 act 153.9 | STAT1 act conf 174.8 | NFkB act inactive | STAT3 act STAT1c inactive
O=C(COc1ccccc1C(=O)c1cnn(-c2ccccc2)c1)Nc1ccc2ccccc2c1	none
Clc1ccc(-c2cn3cc(Br)ccc3n2)cc1Cl	STAT1 act 165 | STAT1 act conf 222 | NFkB act inactive | STAT3 act STAT1c 122
CC1CCc2nc(/C(C#N)=C/c3ccncc3)sc2C1 (stereo unspecified)	STAT1 act 151.7 | STAT1 act conf 159.5 | NFkB act inactive | STAT3 act STAT1c inactive
Cc1cccc(NC(=O)C2CCCN2/C=C/C(=O)C(F)(F)F)c1C (stereo unspecified)	HSV replic up inconclusive
CC(C(=O)NC1CCCC1)N(C(=O)c1ccc(-c2ccccc2)[nH]1)c1ccccc1F (stereo unspecified)	none
CC(=O)Oc1ccc(NC(=O)CSc2ccccc2)cc1	none (no result: Cl transport mod)
Cc1cc(N/N=C/c2ccc([N+](=O)[O-])o2)nc2ccccc12	HSV replic up inconclusive (no result: Cl transport mod)
Cc1ccc(N/C=C(/C#N)c2ccsc2)cc1C	STAT1 act 193.0 | STAT1 act conf 234.7 | NFkB act 156.2 | STAT3 act STAT1c 125.0
Brc1ccc(-c2cn3c(n2)SCC3)cc1	STAT1 act 166 (no result: Cl transport mod) | STAT1 act conf 199 | NFkB act 137 | STAT3 act STAT1c inactive
O=C(Oc1c(CN2CCOCC2)cc(Cl)c2cccnc12)c1cccs1	none
COc1ccc(NC(=O)Nc2nc3ccccc3s2)cc1	none (no result: STAT3 inh, STAT3 activator, STAT1 blocker, STAT1 act)
COc1cccc(-c2cc(C(=O)N3CCCCC3C)no2)c1 (stereo unspecified)	STAT1 act 154 (no result: HSV replic up, Cl transport mod) | STAT1 act conf 181 | NFkB act 134 | STAT3 act STAT1c 123
CCc1nnc(NC(=O)c2sc3nc4c(cc3c2N)CCCCC4)s1	STAT1 act 155 | STAT1 act conf 187 | NFkB act 135 | STAT3 act STAT1c 117
CCN(CC)c1ccc2cc(-c3nnc(-c4ccccc4)o3)c(=O)oc2c1	HSV replic up inconclusive, STAT1 act 154.9 | STAT1 act conf 185.1 | NFkB act 136.9 | STAT3 act STAT1c 125.7
c1ccc(SCc2cc(-c3ccccc3)no2)cc1	STAT1 act 162 | STAT1 act conf 175 | NFkB act inactive | STAT3 act STAT1c inactive
CCCOc1ccc(/C=N/Nc2ccccc2[N+](=O)[O-])c(O)c1	none
Cc1ccc(C2/C(=C(/O)c3cnn(-c4ccccc4)c3C)C(=O)C(=O)N2CCCN2CCOCC2)o1 (stereo unspecified)	none (no result: STAT3 inh, STAT3 activator, STAT1 blocker, STAT1 act)
COc1ccc(/C=C(\CC(=O)O)c2nc3ccccc3s2)cc1O	none
COc1ccc2nc(NC(=O)CCn3cccc3)sc2c1	none (no result: Cl transport mod)
CC(=O)c1ccc(OCCCC(=O)NC2CCCc3ccccc32)cc1 (stereo unspecified)	none
COc1cccc(C(=O)Nc2ccc(S(=O)(=O)Nc3cc(C)nc(C)n3)cc2)c1	none
Brc1ccc(NC2=Nc3ccccc3CC2)cc1	STAT1 act 158 | STAT1 act conf 187 | NFkB act 141 | STAT3 act STAT1c inactive
O=C(CSC1=NCCS1)Nc1ccc(F)cc1	none
Cc1nc2c(F)c(F)c(C(F)(F)F)c(F)c2[nH]1	none
CCCCCCSc1nsc(NC(=O)CC(C)C)n1	none
O=C(Nc1ccc(N2CCOCC2)c(Cl)c1)c1cc2ccccc2o1	STAT1 act 170 | STAT1 act conf 179 | NFkB act inactive | STAT3 act STAT1c inactive
Cc1ccc2cc(CCNC(=O)c3ccco3)c(=O)[nH]c2c1C	STAT1 act 156 (no result: HSV replic up) | STAT1 act conf 201 | NFkB act 138 | STAT3 act STAT1c 121
CCOc1ccc(/C=N/NC(=O)CSc2n[nH]c(=O)[nH]c2=O)cc1OC	none
O=C(O)c1ccc(-c2nc(-c3ccc(Cl)cc3)cs2)cc1	STAT1 act 180.6 | STAT1 act conf 240.7 | NFkB act 135.4 | STAT3 act STAT1c 134.9
O=C(N/N=C/C=C/c1ccccc1)c1cccs1	STAT1 act 157 | STAT1 act conf 165 | NFkB act 137 | STAT3 act STAT1c inactive
COc1ccccc1OCCSc1nnnn1-c1ccc(C)cc1	none (no result: STAT3 inh, STAT3 activator, STAT1 blocker, STAT1 act)
CC(C)(C)n1ncc2c(=O)n(CC(=O)NCc3ccc(F)cc3)cnc21	STAT1 act 160 | STAT1 act conf 199 | NFkB act inactive | STAT3 act STAT1c 127
CCOc1ccc(N=C2NC(=O)S/C2=C\c2ccc(Cl)cc2)cc1	none (no result: Cl transport mod)

High-throughput results from PubChem BioAssay.
